# Data reported in ChEMBL document CHEMBL5154669, “G-Quadruplex DNA as a Target in Pathogenic Bacteria: Efficacy of an Extended Naphthalene Diimide Ligand and Its Mode of Action” (J Med Chem, 2022).
# Legend:
# Acinetobacter baumannii [1] = experiment: Antibacterial activity against Acinetobacter baumannii LMG 01041 assessed as inhibition of bacterial growth incubated for 20 hrs by CLSI based broth microdilution method; type: functional
# Outline: (§1)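 Broth microdilution in cation-adjusted Mueller-Hinton broth following CLSI guidelines. DMSO stocks were at 10 mM; compounds were twofold serially diluted over 128 to 2 μM. The inoculum was at 5 × 10⁵, prepared from colonies grown 20 h at 37 °C and adjusted to 0.5 McFarland. Plates ran 20 h at 37 °C with OD600 read-out. MIC was the lowest concentration inhibiting visible growth, in triplicate.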
# DNA [2] = experiment: Stabilization of Escherichia coli in G-quadruplex DNA GGT GGG GAG GGG TAA GGG G assessed as melting temperature at 10 uM incubated for 16 hrs by […]; type: nucleic-acid assay
# Outline: (§2)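 Readout was CD melting, not FRET: 2.5 μM oligonucleotide in 10 mM lithium cacodylate pH 7.4 with KCl set per sequence (initial Tm 60-70 °C). Annealed 95 °C 5 min, cooled to room temperature over 4 h, then ligand 10 μM (4 equiv) equilibrated 16 h at 20 °C. Ellipticity at 260 nm tracked every 0.1 °C, 20-95 °C at 5 °C/min; Tm by van't Hoff two-state fit.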
# Enterococcus faecium [3] = experiment: Antimicrobial activity against Enterococcus faecium LMG 16003 assessed as inhibition of bacterial growth in presence of D11 incubated for 20 hrs; conditions: LMG 16003, 20 h
# Enterococcus faecium [4] = experiment: Antibacterial activity against Enterococcus faecium LMG 11423 assessed as inhibition of bacterial growth incubated for 20 hrs by CLSI based broth microdilution method; conditions: LMG 11423, 20 h
# Enterobacter cloacae [5] = experiment: Antimicrobial activity against Enterobacter cloacae LMG 02783 assessed as inhibition of bacterial growth in presence of D11 incubated for 20 hrs; conditions: LMG 02783, 20 h
# DNA [6] = experiment: Stabilization of Escherichia coli in G-quadruplex DNA GGG GCG GGG TGG GTT GG assessed as melting temperature at 10 uM incubated for 16 hrs by FRET method; type: nucleic-acid assay
# Bacillus cereus [7] = experiment: Antibacterial activity against Bacillus cereus ATCC 10987 assessed as inhibition of bacterial growth incubated for 20 hrs by CLSI based broth microdilution method; type: functional; outline: as §1
# DNA [8] = experiment: Stabilization of Escherichia coli in G-quadruplex DNA GGT GGG GAG GGG TAA GGG G assessed as change in melting temperature at 10 uM incubated for 16 hrs by FRET method; type: nucleic-acid assay; conditions: in the assay text read “by CD melting method” for “by FRET method”; outline: as §2
# Bacillus cereus [9] = experiment: Bacteriostatic activity against Bacillus cereus ATCC 10987 assessed as inhibition of bacterial growth; type: functional
# Outline: (§3)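 A standard MIC plate (128–2 μM, cMHB, 20 h, 37 °C) was read at OD600. Each well then seeded at 10% a fresh compound-free cMHB plate, grown another 20 h at 37 °C and read at OD600. No growth at the same concentration in both plates counted as bactericidal. Growth above the MIC counted as bacteriostatic. Done in triplicate.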
# DNA [10] = experiment: Stabilization of Escherichia coli in G-quadruplex DNA GGG GGA GGA GGA CGG GGG assessed as change in melting temperature at 10 uM incubated for 16 hrs by FRET method; type: nucleic-acid assay; conditions: in the assay text read “by CD melting method” for “by FRET method”; outline: as §2
# Pseudomonas aeruginosa [11] = experiment: Bactericidal activity against Pseudomonas aeruginosa LMG 6395 assessed as inhibition of bacterial growth; type: functional; outline: as §3
# Enterococcus faecalis [12] = experiment: Bacteriostatic activity against Enterococcus faecalis V583 assessed as inhibition of bacterial growth; type: functional; outline: as §3
# Pseudomonas aeruginosa [13] = experiment: Antibacterial activity against Pseudomonas aeruginosa LMG 6395 assessed as inhibition of bacterial growth incubated for 20 hrs by CLSI based broth microdilution method; type: functional; outline: as §1
# [14] = Toxicity against Galleria mellonella assessed as survival at 5 to 128 mg/kg measured after 5 days; type: organism-based; conditions: in vivo, dose 5-128 mg/kg, time 5 day, read-out: Activity
# Outline: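 For uninfected larvae, 20 per treatment, 10 µL was injected into the hemocoel through the last left proleg to give 8, 16, 32, 64 or 128 mg/kg. NaCl 0.9% served as the negative control. Larvae were held at 37 °C for 5 d, with mortality recorded daily.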
# Klebsiella aerogenes = experiment: Antimicrobial activity against Enterobacter aerogenes LMG 02094 assessed as inhibition of bacterial growth in presence of D11 incubated for 20 hrs; conditions: LMG 02094, 20 h
# Acinetobacter baumannii [15] = experiment: Antimicrobial activity against Acinetobacter baumannii LMG 01041 assessed as inhibition of bacterial growth in presence of D11 incubated for 20 hrs; conditions: LMG 01041, 20 h
# Enterococcus faecalis [16] = experiment: Antibacterial activity against Enterococcus faecalis LMG 16216 assessed as inhibition of bacterial growth incubated for 20 hrs by CLSI based broth microdilution method; type: functional; outline: as §1
# Bacillus cereus [17] = experiment: Antibacterial activity against Bacillus cereus ATCC 10987; type: functional, organism-based; conditions: DDE = dose-dependent effect
# Outline: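 Cultures were inoculated at 2% and grown at 37 °C, with OD600 read every 5 min for 8 h. NDI-10 was added at exponential-phase onset (~3 h). Concentrations were 32, 16, 8 and 4 μM for E. coli, and 16, 8, 4 and […] μM for the Gram-positive strains.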
# Staphylococcus aureus [18] = experiment: Antibacterial activity against Staphylococcus aureus LMG 15975 assessed as inhibition of bacterial growth incubated for 20 hrs by CLSI based broth microdilution method; type: functional; outline: as §1
# DNA [19] = experiment: Stabilization of Staphylococcus aureus in G Quadruplex DNA GGGGCTAATTGGGGCTGGTGG assessed as melting at 10 uM incubated for 16 hrs temperature by […]; type: nucleic-acid assay; outline: as §2
# Staphylococcus aureus [20] = experiment: Antibacterial activity against Staphylococcus aureus LMG 8224 infected in Galleria mellonella assessed as survival at 5 to 10 mg/kg after 3 days; conditions: dose 5-10 mg/kg, time 3 day
# Escherichia coli [21] = experiment: Antimicrobial activity against Escherichia coli LMG 8223 assessed as inhibition of bacterial growth in presence of D11 incubated for 20 hrs; conditions: LMG 8223, 20 h
# Bacillus cereus [22] = experiment: Antibacterial activity against Bacillus cereus ATCC 14579 assessed as inhibition of bacterial growth incubated for 20 hrs by CLSI based broth microdilution method; type: functional; outline: as §1
# DNA [23] = experiment: Stabilization of Staphylococcus aureus in G-quadruplex DNA GGGTTTGGGGCGGCGGTTGG assessed as change in melting temperature at 10 uM incubated for 16 hrs by FRET method; type: nucleic-acid assay; conditions: in the assay text read “by CD melting method” for “by FRET method”
# Enterobacter cloacae [24] = experiment: Bactericidal activity against Enterobacter cloacae LMG 02783 assessed as inhibition of bacterial growth; type: functional; outline: as §3
# Escherichia coli [25] = experiment: Antibacterial activity against Escherichia coli LMG 8223 assessed as inhibition of bacterial growth incubated for 20 hrs by CLSI based broth microdilution method; type: functional; outline: as §1
# Enterococcus faecalis [26] = experiment: Antibacterial activity against Enterococcus faecalis LMG 08222 assessed as inhibition of bacterial growth incubated for 20 hrs by CLSI based broth microdilution method; type: functional; outline: as §1
structure (smiles),measurement,setting,value
CN(C)CCCn1c(=O)c2ccc3c(=O)n(CCCN(C)C)c(=O)c4c5[nH]c6ccccc6[nH]c5c(c1=O)c2c34.O=C(O)C(F)(F)F.O=C(O)C(F)(F)F,MIC,Acinetobacter baumannii [1],64 µM
same,Tm,DNA [2],91 °C
same,MIC,Enterococcus faecium [3],4 µM
same,MIC,Enterococcus faecium [4],4 µM
same,MIC,Enterobacter cloacae [5],8 µM
same,Tm,DNA [6],82.5 °C
same,MIC,Bacillus cereus [7],8 µM
same,ΔTm,DNA [8],31 °C
same,MIC,Bacillus cereus [9],64 µM
same,ΔTm,DNA [10],> 24.8 °C
same,MIC,Pseudomonas aeruginosa [11],128 µM
same,MIC,Enterococcus faecalis [12],64 µM
same,MIC,Pseudomonas aeruginosa [13],128 µM
same,survival at 120 h,[14],65%
same,MIC,Klebsiella aerogenes,8 µM
same,MIC,Acinetobacter baumannii [15],8 µM
same,MIC,Enterococcus faecalis [16],4 µM
same,Activity,Bacillus cereus [17],Dde
same,MIC,Staphylococcus aureus [18],16 µM
same,Tm,DNA [19],88.3 °C
same,Activity,Staphylococcus aureus [20],70%
same,MIC,Escherichia coli [21],< 0.5 µM
same,MIC,Bacillus cereus [22],8 µM
same,ΔTm,DNA [23],> 35.6 °C
same,MIC,Enterobacter cloacae [24],8 µM
same,MIC,Escherichia coli [25],16 µM
same,MIC,Enterococcus faecalis [26],8 µM
